Results on 26 molecules are retold here after ChEMBL document CHEMBL1130878 (Bioorg Med Chem Lett, 1998).

The first experiment addresses T1, Endothelin receptor type B (Sus scrofa, UniProt P35463).
T1 sequence (P35463 whole entry): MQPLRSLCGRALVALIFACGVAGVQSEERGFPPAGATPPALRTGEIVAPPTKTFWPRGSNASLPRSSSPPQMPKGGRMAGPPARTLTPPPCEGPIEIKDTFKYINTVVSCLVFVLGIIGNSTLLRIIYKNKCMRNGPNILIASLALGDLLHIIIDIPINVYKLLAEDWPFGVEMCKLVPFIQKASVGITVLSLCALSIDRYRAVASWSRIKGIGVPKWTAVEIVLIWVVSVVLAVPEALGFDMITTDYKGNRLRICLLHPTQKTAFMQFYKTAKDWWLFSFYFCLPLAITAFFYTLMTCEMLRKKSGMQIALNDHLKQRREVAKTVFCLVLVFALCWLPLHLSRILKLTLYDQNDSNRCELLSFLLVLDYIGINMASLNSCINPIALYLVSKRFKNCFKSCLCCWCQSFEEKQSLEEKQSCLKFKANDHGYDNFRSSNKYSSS
As to the kind of experiment: In vitro ability to inhibit specific [125I]ET1 binding to porcine kidney (inner medulla) membranes Endothelin B receptor.
Conditions: not given
Take `COc1ccc(C(=O)/C(Cc2ccccc2)=C(\C(=O)O)c2ccc3nsnc3c2)cc1`: the IC50 – broadly, the concentration at which inhibition is half-maximal – is 1.2 µM. In other words, the single-digit micromolar range.
`COc1ccc(C(=O)/C(Cc2cc(OC)c(OC)c(OC)c2)=C(\C(=O)O)c2ccc3nsnc3c2)cc1` had an IC50 of 0.34 µM. Against the preceding molecule, the IC50 is about 3.5-fold lower.
For the molecule `COc1ccc(C(=O)/C(Cc2ccc3c(c2)CCO3)=C(\C(=O)O)c2ccc3nsnc3c2)cc1`, the IC50 came to 1.4 µM.
`COc1ccc(C(=O)/C(Cc2ccc(SC)cc2)=C(\C(=O)O)c2ccc3nsnc3c2)cc1` displayed a concentration for half-maximal inhibition (IC50) of 3.2 µM.
Still for that read-out and setting: with `COc1ccc(C(=O)/C(Cc2cc(OC)c(OC)c(OC)c2)=C(\C(=O)O)c2ccc3c(c2)OCO3)cc1` [PD-156707 SODIUM] the figure was 0.34 µM; with `COc1ccc(C(=O)/C(Cc2ccccc2)=C(\C(=O)O)c2ccc3c(c2)OCO3)cc1`, 4.55 µM.
`COc1ccc(C(=O)/C(Cc2cc(OC)c(OC)c(OC)c2)=C(\C(=O)O)c2ccc3nsnc3c2)cc1C` registered a 50% inhibitory concentration (IC50) of 0.26 µM. Compared with the last molecule, the IC50 is about 18-fold lower.
Turning to `COc1cc(C/C(C(=O)c2ccc(OC(C)C)c(F)c2)=C(/C(=O)O)c2ccc3nsnc3c2)cc(OC)c1OC`, the 50% inhibitory concentration (IC50) was determined as 0.29 µM.
The same measure, in the same setting: with `COc1cc(C/C(C(=O)c2ccc3c(c2)CCO3)=C(/C(=O)O)c2ccc3nsnc3c2)cc(OC)c1OC` the figure was 0.46 µM; with `COc1cc(C/C(C(=O)c2ccc3c(c2)OCO3)=C(/C(=O)O)c2ccc3nsnc3c2)cc(OC)c1OC`, 0.4 µM.
Still for that read-out and setting: the result for `COc1ccc(C(=O)/C(Cc2cccc(OC)c2)=C(\C(=O)O)c2ccc3nsnc3c2)cc1` reads 1 µM; that for `COc1cc(C/C(C(=O)c2ccc(OC(C)C)cc2)=C(/C(=O)O)c2ccc3nsnc3c2)cc(OC)c1OC`, 0.55 µM; that for `COc1ccc(C(=O)/C(Cc2cc(OC)c(OC)c(OC)c2)=C(\C(=O)O)c2ccc3nsnc3c2)cc1Cl`, 0.18 µM.
Still for that read-out and setting: with `COc1cc(C/C(C(=O)c2cc(OC)c(OC)c(OC)c2)=C(/C(=O)O)c2ccc3nsnc3c2)cc(OC)c1OC` the figure was 0.34 µM; with `COc1ccc(C/C(C(=O)c2ccc(OC)cc2)=C(/C(=O)O)c2ccc3nsnc3c2)cc1`, 1.8 µM.
Take `COc1ccc(C(=O)/C(Cc2cc(OC(C)C)c(OC(C)C)c(OC(C)C)c2)=C(\C(=O)O)c2ccc3nsnc3c2)cc1`: the half-inhibitory concentration (IC50) stood at 0.22 µM.
Still for that read-out and setting: with `COc1ccc(C(=O)/C(Cc2ccc(OC)c(F)c2)=C(\C(=O)O)c2ccc3nsnc3c2)cc1` the figure was 2.9 µM.
On to `COc1ccc(C(=O)/C(Cc2ccccc2OC)=C(\C(=O)O)c2ccc3nsnc3c2)cc1`, for which the IC50 was 0.82 µM.
Molecule `COc1ccc(C(=O)/C(Cc2ccc(OC(C)(C)C)cc2)=C(\C(=O)O)c2ccc3nsnc3c2)cc1` gave an IC50 of 1.6 µM.
`COc1ccc(C(=O)/C(Cc2ccc3c(c2)OCO3)=C(\C(=O)O)c2ccc3nsnc3c2)cc1` registered an IC50 of 1.5 µM.
In turn, `COc1ccccc1C(=O)/C(Cc1cc(OC)c(OC)c(OC)c1)=C(\C(=O)O)c1ccc2nsnc2c1` showed an IC50 of 4.8 µM.
In turn, `COc1cccc(C(=O)/C(Cc2cc(OC)c(OC)c(OC)c2)=C(\C(=O)O)c2ccc3nsnc3c2)c1` came in with an IC50 of 1.8 µM.
As for `COc1cc(C/C(C(=O)c2ccc(OC(F)F)cc2)=C(/C(=O)O)c2ccc3nsnc3c2)cc(OC)c1OC`, the IC50 came to 1.9 µM.

The next experiment concerns the target T2, Endothelin-1 receptor (Rattus norvegicus, UniProt P26684).
T2 sequence (P26684 whole entry): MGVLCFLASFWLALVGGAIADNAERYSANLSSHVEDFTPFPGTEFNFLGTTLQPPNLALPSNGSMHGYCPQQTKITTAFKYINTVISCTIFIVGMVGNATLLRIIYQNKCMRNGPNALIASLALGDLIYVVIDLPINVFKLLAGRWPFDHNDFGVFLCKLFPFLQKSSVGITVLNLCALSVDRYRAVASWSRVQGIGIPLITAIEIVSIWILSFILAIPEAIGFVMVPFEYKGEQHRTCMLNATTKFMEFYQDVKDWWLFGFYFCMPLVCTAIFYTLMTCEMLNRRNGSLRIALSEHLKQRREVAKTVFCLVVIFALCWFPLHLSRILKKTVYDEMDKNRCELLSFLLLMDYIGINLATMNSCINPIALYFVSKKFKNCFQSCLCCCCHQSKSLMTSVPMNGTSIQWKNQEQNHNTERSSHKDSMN
Put plainly: In vitro ability to inhibit specific [125I]ET1 binding to rat aorta membranes Endothelin A receptor. In kind it is tissue-based.
Conditions: not given
Molecule `COc1ccc(C(=O)/C(Cc2ccccc2)=C(\C(=O)O)c2ccc3nsnc3c2)cc1` gave an IC50 of 0.026 µM.
`COc1ccc(C(=O)/C(Cc2cc(OC)c(OC)c(OC)c2)=C(\C(=O)O)c2ccc3nsnc3c2)cc1`: the IC50 is 0.0003 µM.
For `COc1ccc(C(=O)/C(Cc2ccc3c(c2)CCO3)=C(\C(=O)O)c2ccc3nsnc3c2)cc1`, the IC50 stood at 0.0034 µM.
Still for that read-out and setting: with `COc1ccc(C(=O)/C(Cc2ccc(SC)cc2)=C(\C(=O)O)c2ccc3nsnc3c2)cc1` the figure was 0.017 µM; with `COc1ccc(C(=O)/C(Cc2cc(OC)c(OC)c(OC)c2)=C(\C(=O)O)c2ccc3c(c2)OCO3)cc1` [PD-156707 SODIUM], 0.0013 µM.
`COc1ccc(C(=O)/C(Cc2ccccc2)=C(\C(=O)O)c2ccc3c(c2)OCO3)cc1` registered an IC50 of 0.0074 µM.
`COc1ccc(C(=O)/C(Cc2cc(OC)c(OC)c(OC)c2)=C(\C(=O)O)c2ccc3nsnc3c2)cc1C` had an IC50 of 0.0014 µM. Compared with the last molecule, the IC50 is about 5.3-fold lower.
For `COc1cc(C/C(C(=O)c2ccc(OC(C)C)c(F)c2)=C(/C(=O)O)c2ccc3nsnc3c2)cc(OC)c1OC`, the half-inhibitory concentration (IC50) was determined as 0.065 µM.
Regarding `COc1cc(C/C(C(=O)c2ccc3c(c2)CCO3)=C(/C(=O)O)c2ccc3nsnc3c2)cc(OC)c1OC`, the IC50 turned out to be 0.028 µM. This IC50 is about 2.3-fold lower than that of the molecule before.
For the molecule `COc1cc(C/C(C(=O)c2ccc3c(c2)OCO3)=C(/C(=O)O)c2ccc3nsnc3c2)cc(OC)c1OC`, the 50% inhibitory concentration (IC50) was 0.0065 µM.
`COc1ccc(C(=O)/C(Cc2cccc(OC)c2)=C(\C(=O)O)c2ccc3nsnc3c2)cc1` came in with an IC50 of 0.0034 µM.
Same read-out and setting: the result for `COc1cc(C/C(C(=O)c2ccc(OC(C)C)cc2)=C(/C(=O)O)c2ccc3nsnc3c2)cc(OC)c1OC` reads 0.064 µM; that for `COc1ccc(C(=O)/C(Cc2cc(OC)c(OC)c(OC)c2)=C(\C(=O)O)c2ccc3nsnc3c2)cc1Cl`, 0.001 µM.
`COc1cc(C/C(C(=O)c2cc(OC)c(OC)c(OC)c2)=C(/C(=O)O)c2ccc3nsnc3c2)cc(OC)c1OC` yielded an IC50 of 0.0037 µM.
The molecule `COc1ccc(C/C(C(=O)c2ccc(OC)cc2)=C(/C(=O)O)c2ccc3nsnc3c2)cc1` yielded an IC50 of 0.028 µM.
On the same count and under the same terms, the result for `COc1ccc(C(=O)/C(Cc2cc(OC)c(OC)c(OC)c2)=C(\C(=O)O)c2ccc3nsnc3c2)c(F)c1` reads 0.003 µM.
For `COc1ccc(C(=O)/C(Cc2cc(OC(C)C)c(OC(C)C)c(OC(C)C)c2)=C(\C(=O)O)c2ccc3nsnc3c2)cc1`, the IC50 amounted to 0.057 µM.
`COc1ccc(C(=O)/C(Cc2ccc(OC)c(F)c2)=C(\C(=O)O)c2ccc3nsnc3c2)cc1` showed an IC50 of 0.014 µM.
The molecule `COc1ccc(C(=O)/C(Cc2ccccc2OC)=C(\C(=O)O)c2ccc3nsnc3c2)cc1` had an IC50 of 0.0034 µM. Against the preceding molecule, the IC50 is about 4.1-fold lower.
Consider `COc1ccc(C(=O)/C(Cc2ccc(OC(C)(C)C)cc2)=C(\C(=O)O)c2ccc3nsnc3c2)cc1`, for which the IC50 came to 0.58 µM. Against the preceding molecule, the IC50 is about 170-fold higher.
Consider `COc1cc(F)ccc1C(=O)/C(Cc1cc(OC)c(OC)c(OC)c1)=C(\C(=O)O)c1ccc2nsnc2c1`, for which the IC50 was determined as 0.012 µM.
Take `COc1ccc(C(=O)/C(Cc2ccc3c(c2)OCO3)=C(\C(=O)O)c2ccc3nsnc3c2)cc1`: the 50% inhibitory concentration (IC50) came to 0.066 µM.
Molecule `COc1ccccc1C(=O)/C(Cc1cc(OC)c(OC)c(OC)c1)=C(\C(=O)O)c1ccc2nsnc2c1` showed a half-maximal inhibitory concentration (IC50) of 0.016 µM. Against the preceding molecule, the IC50 is about 4.1-fold lower.
For `COc1cccc(C(=O)/C(Cc2cc(OC)c(OC)c(OC)c2)=C(\C(=O)O)c2ccc3nsnc3c2)c1`, the IC50 is 0.0046 µM.
The molecule `COc1cc(C/C(C(=O)c2ccc(OC(F)F)cc2)=C(/C(=O)O)c2ccc3nsnc3c2)cc(OC)c1OC` showed an IC50 of 0.16 µM. This IC50 lies about 35-fold higher than the previous one.

The species named for a further experiment is Rattus norvegicus. Put plainly: Compound was evaluated for the functional assay performed by obtaining ET-1 concentration-response curves [pA2(ETA)] in isolated rat aortic rings. The conditions noted are these: Aorta, read-out: pA2 (converted). The gist of the method: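 Functional ETA assay: ET-1 concentration-response curves in isolated rat aortic rings with the endothelium removed. Antagonism is expressed as pA2.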
`COc1ccc(C(=O)/C(Cc2ccccc2)=C(\C(=O)O)c2ccc3nsnc3c2)cc1`: the Kb was 0.0251 µM.
Consider `COc1ccc(C(=O)/C(Cc2cc(OC)c(OC)c(OC)c2)=C(\C(=O)O)c2ccc3nsnc3c2)cc1`, for which the Kb was 0.00316 µM.
Take `COc1ccc(C(=O)/C(Cc2cc(OC)c(OC)c(OC)c2)=C(\C(=O)O)c2ccc3c(c2)OCO3)cc1` [PD-156707 SODIUM]: the Kb was 0.0251 µM.
Take `CCCCN(CCCC)C(=O)CN1C[C@H](c2ccc3c(c2)OCO3)[C@@H](C(=O)O)[C@@H]1c1ccc(OC)cc1`: the Kb was 0.00251 µM.

The next experiment is filed under the species Oryctolagus cuniculus. As to the kind of experiment: Compound was evaluated for the functional assay performed by obtaining sarafotoxin 6c concentration-response curves [pA2(ETB)] in isolated rabbit jugularis vein.
Conditions: not given
Molecule `COc1ccc(C(=O)/C(Cc2cc(OC)c(OC)c(OC)c2)=C(\C(=O)O)c2ccc3nsnc3c2)cc1` showed a Kb of 0.794 µM.
In the case of `COc1ccc(C(=O)/C(Cc2cc(OC)c(OC)c(OC)c2)=C(\C(=O)O)c2ccc3c(c2)OCO3)cc1` [PD-156707 SODIUM], the Kb was over 3.16 µM.
Molecule `CCCCN(CCCC)C(=O)CN1C[C@H](c2ccc3c(c2)OCO3)[C@@H](C(=O)O)[C@@H]1c1ccc(OC)cc1` gave a Kb of 0.794 µM.
